Active and inactive are the calls of the source. No cut-off for these calls is given here. Bridge positions count the residues as written; N and C are the ends. Square brackets hold non-standard residues; d marks the D form. Peptide text beside a SMILES is read from it. Mpa = O=C(O)CCS
Assays:
[1] = target: T1, Oxytocin receptor (Rattus norvegicus) (UniProt P70536); experiment: Activity at rat oxytocin receptor in rat uterus assessed as uterotonic activity; type: tissue-based
T1 sequence (whole entry): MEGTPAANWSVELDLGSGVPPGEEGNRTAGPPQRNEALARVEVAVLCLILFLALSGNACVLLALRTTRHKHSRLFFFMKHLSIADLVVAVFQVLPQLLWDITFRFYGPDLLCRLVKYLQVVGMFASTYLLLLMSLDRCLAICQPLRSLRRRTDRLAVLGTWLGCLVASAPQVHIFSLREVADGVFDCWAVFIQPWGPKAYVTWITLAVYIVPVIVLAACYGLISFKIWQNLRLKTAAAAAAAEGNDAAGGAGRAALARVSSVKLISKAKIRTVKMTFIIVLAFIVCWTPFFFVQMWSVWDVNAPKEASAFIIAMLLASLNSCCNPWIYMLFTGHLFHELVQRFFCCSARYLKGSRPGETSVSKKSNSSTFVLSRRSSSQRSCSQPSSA
Summary of the method: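 Isolated uterine horns from virgin rats in natural estrus, Holton method as modified by Munsick, bathed in Mg²⁺-free van Dyke–Hastings solution. Specific activity is derived against the USP standard by a Schild four-point design or by matches. Expressed as USP U/mg ± SEM, with at least three animals per determination.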

Gallus gallus = experiment: Induction of vasodepressor activity in conscious chicken; type: functional
Rattus norvegicus [2] = organism: Rattus norvegicus; experiment: Antidiuretic activity in rat; type: functional, Urine
Summary of the method: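 Anesthetized male rats, Jeffers et al. method as modified by Sawyer. Specific activity is obtained against the USP standard using a Schild four-point design or matches. Reported as USP U/mg ± SEM, five animals per determination.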

Rattus norvegicus [3] = organism: Rattus norvegicus; experiment: Pressor activity in rat; type: functional
Summary of the method: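 Anesthetized male rats, per the U.S. Pharmacopeia. Potency is estimated by matches, with the USP posterior pituitary standard always injected before the analogue. Before each analogue dose, several standard doses are confirmed to give reproducible, unattenuated responses. Reported as USP U/mg ± SEM, five animals.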

[4] = Drug metabolism in rat uterine homogenate assessed as compound inactivation after 30 mins; type: ADME, tissue-based, Uterus; conditions: read-out: Drug metabolism
[5] = Drug metabolism in rat uterine homogenate assessed as compound inactivation after 60 mins; type: ADME, tissue-based, Uterus; conditions: read-out: Drug metabolism
Oryctolagus cuniculus = organism: Oryctolagus cuniculus; experiment: Induction of oxytocic activity in rabbit assessed as milk ejection; type: functional
[6] = target: T2, Oxytocin receptor (Homo sapiens) (UniProt P30559); experiment: Activity at oxytocin receptor (unknown origin) assessed as oxytocic activity
T2 sequence (whole entry): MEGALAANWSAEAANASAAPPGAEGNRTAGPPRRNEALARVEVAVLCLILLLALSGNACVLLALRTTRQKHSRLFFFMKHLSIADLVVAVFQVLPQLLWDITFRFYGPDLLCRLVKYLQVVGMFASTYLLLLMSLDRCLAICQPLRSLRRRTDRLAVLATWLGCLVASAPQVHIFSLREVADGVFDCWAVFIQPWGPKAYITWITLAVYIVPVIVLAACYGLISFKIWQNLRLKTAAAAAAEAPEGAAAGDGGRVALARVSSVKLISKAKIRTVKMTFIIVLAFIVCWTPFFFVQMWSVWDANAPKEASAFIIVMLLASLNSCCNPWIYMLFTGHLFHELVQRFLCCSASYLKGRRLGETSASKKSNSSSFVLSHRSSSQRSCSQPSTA

Rattus norvegicus [7] = experiment: Induction of vasodepressor activity in anesthetized male rat at 0.5 mg
Rattus norvegicus [8] = organism: Rattus norvegicus; experiment: Pressor activity in rat after 45 mins; type: functional, organism-based

Activity [1] [USP-U/mg]	metabolised at 0.5 h [4] [%]	metabolised at 1 h [5] [%]	Activity [6] [U/mg]	SMILES	Activity (Gallus gallus) [USP-U/mg]	Activity (Rattus norvegicus [2])	Activity (Rattus norvegicus [3]) [USP-U/mg]	Activity (Oryctolagus cuniculus) [USP-U/mg]	Activity (Rattus norvegicus [7]) [mmHg]	Activity (Rattus norvegicus [8])
803	–	–	–	CC[C@H](C)[C@@H]1NC(=O)[C@H](Cc2ccc(O)cc2)NC(=O)CCSSC[C@@H](C(=O)N2CCC[C@H]2C(=O)N[C@@H](CC(C)C)C(=O)NCC(N)=O)NC(=O)[C@H](CC(N)=O)NC(=O)[C@H](CCC(N)=O)NC1=O	975	19 USP-U/mg	1.44	541	–	–
65	–	–	68	CC[C@H](C)[C@@H]1NC(=O)[C@H](Cc2ccc(O)cc2)NC(=O)[C@@H](N)CSSC[C@@H](C(=O)NCC(=O)N[C@@H](CC(C)C)C(=O)NCC(N)=O)NC(=O)[C@H](CC(N)=O)NC(=O)[C@H](CCC(N)=O)NC1=O (H-CYIQNCGLG-NH2; disulfide 1-6)	5.3	<=0.01 USP-U/mg	0.3	224	25	–
546	–	–	–	CC[C@H](C)[C@@H]1NC(=O)[C@H](Cc2ccc(O)cc2)NC(=O)[C@@H](N)CSSC[C@@H](C(=O)N2CCC[C@H]2C(=O)N[C@@H](CC(C)C)C(=O)NCC(N)=O)NC(=O)[C@H](CC(N)=O)NC(=O)[C@H](CCC(N)=O)NC1=O [OXYTOCIN]	507	2.7 USP-U/mg	3.1	440	–	Active

The next lines start with the molecule.

SMILES	Activity [1] [USP-U/mg]	metabolised at 0.5 h [4] [%]	metabolised at 1 h [5] [%]	Activity [6] [U/mg]	Activity (Gallus gallus) [USP-U/mg]	Activity (Rattus norvegicus [2])	Activity (Rattus norvegicus [3]) [USP-U/mg]	Activity (Oryctolagus cuniculus) [USP-U/mg]	Activity (Rattus norvegicus [7]) [mmHg]	Activity (Rattus norvegicus [8])
CC[C@H](C)[C@@H]1NC(=O)[C@H](Cc2ccc(O)cc2)NC(=O)[C@@H](N)CSSC[C@@H](C(=O)N[C@@H](C)C(=O)N[C@@H](CC(C)C)C(=O)NCC(N)=O)NC(=O)[C@H](CC(N)=O)NC(=O)[C@H](CCC(N)=O)NC1=O (H-CYIQNCALG-NH2; disulfide 1-6)	22	–	–	–	4.8	0.08 USP-U/mg	0.4	–	–	–
CC[C@H](C)[C@@H]1NC(=O)[C@H](Cc2ccc(O)cc2)NC(=O)CCSSC[C@@H](C(=O)NCC(=O)N[C@@H](CC(C)C)C(=O)NCC(N)=O)NC(=O)[C@H](CC(N)=O)NC(=O)[C@H](CCC(N)=O)NC1=O ([Mpa]YIQNCGLG-NH2; disulfide 1-6)	355	3	30	–	17	0.062 USP-U/mg	0.5	–	–	–
CC[C@H](C)[C@@H]1NC(=O)[C@H](Cc2ccc(O)cc2)NC(=O)CCSSC[C@@H](C(=O)N[C@@H](C)C(=O)N[C@@H](CC(C)C)C(=O)NCC(N)=O)NC(=O)[C@H](CC(N)=O)NC(=O)[C@H](CCC(N)=O)NC1=O ([Mpa]YIQNCALG-NH2; disulfide 1-6)	123	–	–	–	9.8	0.17 USP-U/mg	0.5	–	–	–

Source: ChEMBL document CHEMBL3272081, “Oxytocin analogues with combined high smooth muscle and negligible antidiuretic activities. Investigation of position 7 in neurohypophyseal hormones” (J Med Chem, 1976)
